# Experimental data from ChEMBL document CHEMBL1165943, “Design and synthesis of new anticancer pyrimidines with multiple-kinase inhibitory effect” (Bioorg Med Chem, 2010).
# What was measured:
# Assay type in all cases: functional
# LOX IMVI = test: Cytotoxicity against human LOXIMVI cells assessed as cell growth at 10 uM; conditions: for growth at 10 µM: Homo sapiens, LOX IMVI, read-out: Activity
# Summary of the method: (§1)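 Single-dose screen at 10 μM across the 60-cell-line panel. Cells grown in RPMI 1640 with 5% FBS and 2 mM L-glutamine, seeded at 5,000–40,000 cells/well according to doubling time, and treated 24 h later. Exposure lasted 48 h at 37 °C, 5% CO₂. Adherent cells were fixed with cold TCA, suspension cells were fixed settled, and both were stained with SRB and read at 515 nm. Growth % was recorded, with inhibition % = 100 − growth %.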
# NCI-H322M = test: Cytotoxicity against human NCI-H322M cells assessed as cell growth at 10 uM; conditions: Homo sapiens, NCI-H322M; read-out: Activity; summary of the method: as §1
# HCC 2998 = test: Cytotoxicity against human HCC2998 cells assessed as cell growth at 10 uM; conditions: Homo sapiens, HCC 2998; read-out: Activity
# Summary of the method: (§2)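 Single-concentration screen at 10 μM across the 60-cell-line panel (nine tissue types); growth percentage recorded per cell line, with inhibition taken as 100 minus growth percentage.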
# HCT-116 = test: Cytotoxicity against human HCT116 cells assessed as cell growth at 10 uM; conditions: Homo sapiens, HCT-116; read-out: Activity; summary of the method: as §2
# SF-295 = test: Cytotoxicity against human SF295 cells assessed as cell growth at 10 uM; conditions: for growth at 10 µM: Homo sapiens, SF-295, read-out: Activity; summary of the method: as §1
# OVCAR-5 = test: Cytotoxicity against human OVCAR5 cells assessed as cell growth at 10 uM; conditions: for growth at 10 µM: Homo sapiens, OVCAR-5, read-out: Activity; summary of the method: as §1
# SK-MEL-2 = test: Cytotoxicity against human SK-MEL-2 cells assessed as cell growth at 10 uM; conditions: for growth at 10 µM: Homo sapiens, SK-MEL-2, read-out: Activity; summary of the method: as §1
# HT-29 = test: Cytotoxicity against human HT-29 cells assessed as cell growth at 10 uM; conditions: Homo sapiens, HT-29; read-out: Activity; summary of the method: as §2
# SK-MEL-5 = test: Cytotoxicity against human SK-MEL-5 cells assessed as cell growth at 10 uM; conditions: for growth at 10 µM: Homo sapiens, SK-MEL-5, read-out: Activity; summary of the method: as §1
# OVCAR-3 = test: Cytotoxicity against human OVCAR-3 cells assessed as cell growth at 10 uM; conditions: for growth at 10 µM: Homo sapiens, OVCAR-3, read-out: Activity; summary of the method: as §1
# HOP-62 = test: Cytotoxicity against human HOP62 cells assessed as cell growth at 10 uM; conditions: Homo sapiens, HOP-62; read-out: Activity; summary of the method: as §2
# T47D = test: Cytotoxicity against human T47D cells assessed as cell growth at 10 uM; conditions: for growth at 10 µM: Homo sapiens, T47D, read-out: Activity; summary of the method: as §1
# MOLT-4 = test: Cytotoxicity against human MOLT4 cells assessed as cell growth at 10 uM; conditions: Homo sapiens, MOLT-4; read-out: Activity; summary of the method: as §1
# Malme-3M = test: Cytotoxicity against human MALME-3M cells assessed as cell growth at 10 uM; conditions: for growth at 10 µM: Homo sapiens, Malme-3M, read-out: Activity; summary of the method: as §1
# NCI-H522 = test: Cytotoxicity against human NCI-H522 cells assessed as cell growth at 10 uM; conditions: Homo sapiens, NCI-H522; read-out: Activity; summary of the method: as §1
# UACC-62 = test: Cytotoxicity against human UACC62 cells assessed as cell growth at 10 uM; conditions: for growth at 10 µM: Homo sapiens, UACC-62, read-out: Activity; summary of the method: as §1
# NCI-H226 = test: Cytotoxicity against human NCI-H226 cells assessed as cell growth at 10 uM; conditions: Homo sapiens, NCI-H226; read-out: Activity; summary of the method: as §1
# MDA-MB-468 = test: Cytotoxicity against human MDA-MB-468 cells assessed as cell growth at 10 uM; conditions: for growth at 10 µM: Homo sapiens, MDA-MB-468, read-out: Activity; summary of the method: as §1
# DU-145 = test: Cytotoxicity against human DU145 cells assessed as cell growth at 10 uM; conditions: for growth at 10 µM: Homo sapiens, DU-145, read-out: Activity; summary of the method: as §2
# M14 = test: Cytotoxicity against human M14 cells assessed as cell growth at 10 uM; conditions: for growth at 10 µM: Homo sapiens, M14, read-out: Activity; summary of the method: as §1
# PC-3 = test: Cytotoxicity against human PC3 cells assessed as cell growth at 10 uM; conditions: for growth at 10 µM: Homo sapiens, PC-3, read-out: Activity; summary of the method: as §1
# MCF7 = test: Cytotoxicity against human MCF7 cells assessed as cell growth at 10 uM; conditions: for growth at 10 µM: Homo sapiens, MCF7, read-out: Activity; summary of the method: as §1
# 786-0 = test: Cytotoxicity against human 786-0 cells assessed as cell growth at 10 uM; conditions: for growth at 10 µM: Homo sapiens, 786-0, read-out: Activity; summary of the method: as §2
# SR = test: Cytotoxicity against human SR cells assessed as cell growth at 10 uM; conditions: for growth at 10 µM: Homo sapiens, SR, read-out: Activity; summary of the method: as §1
# IGROV-1 = test: Cytotoxicity against human IGROV1 cells assessed as cell growth at 10 uM; conditions: for growth at 10 µM: Homo sapiens, IGROV-1, read-out: Activity; summary of the method: as §1
# SF-268 = test: Cytotoxicity against human SF268 cells assessed as cell growth at 10 uM; conditions: Homo sapiens, SF-268; read-out: Activity; summary of the method: as §1
# ACHN = test: Cytotoxicity against human ACHN cells assessed as cell growth at 10 uM; conditions: for growth at 10 µM: Homo sapiens, ACHN, read-out: Activity; summary of the method: as §2
# K562 = test: Cytotoxicity against human K562 cells assessed as cell growth at 10 uM; conditions: Homo sapiens, K562; read-out: Activity; summary of the method: as §1
# OVCAR-4 = test: Cytotoxicity against human OVCAR4 cells assessed as cell growth at 10 uM; conditions: for growth at 10 µM: Homo sapiens, OVCAR-4, read-out: Activity; summary of the method: as §1
# EKVX = test: Cytotoxicity against human EKVX cells assessed as cell growth at 10 uM; conditions: Homo sapiens, EKVX; read-out: Activity; summary of the method: as §2
# BT-549 = test: Cytotoxicity against human BT549 cells assessed as cell growth at 10 uM; conditions: for growth at 10 µM: Homo sapiens, BT-549, read-out: Activity; summary of the method: as §2
# SK-OV-3 = test: Cytotoxicity against human SKOV3 cells assessed as cell growth at 10 uM; conditions: for growth at 10 µM: Homo sapiens, SK-OV-3, read-out: Activity; summary of the method: as §1
# TK-10 = test: Cytotoxicity against human TK10 cells assessed as cell growth at 10 uM; conditions: for growth at 10 µM: Homo sapiens, TK-10, read-out: Activity; summary of the method: as §1
# OVCAR-8 = test: Cytotoxicity against human OVCAR8 cells assessed as cell growth at 10 uM; conditions: for growth at 10 µM: Homo sapiens, OVCAR-8, read-out: Activity; summary of the method: as §1
# HCT-15 = test: Cytotoxicity against human HCT15 cells assessed as cell growth at 10 uM; conditions: Homo sapiens, HCT-15; read-out: Activity; summary of the method: as §2
# SNB-75 = test: Cytotoxicity against human SNB75 cells assessed as cell growth at 10 uM; conditions: Homo sapiens, SNB-75; read-out: Activity; summary of the method: as §1
# U-251 = test: Cytotoxicity against human U251 cells assessed as cell growth at 10 uM; conditions: Homo sapiens, U-251; read-out: Activity; summary of the method: as §1
# NCI-H460 = test: Cytotoxicity against human NCI-H460 cells assessed as cell growth at 10 uM; conditions: Homo sapiens, NCI-H460; read-out: Activity; summary of the method: as §1
# NCI/ADR-RES = test: Cytotoxicity against human NCI/ADR-RES cells assessed as cell growth at 10 uM; conditions: for growth at 10 µM: Homo sapiens, NCI/ADR-RES, read-out: Activity; summary of the method: as §1
structure (smiles),measurement,setting,value
c1ccc(-c2ccc(-c3ccnc(Nc4ccc(N(c5ccccc5)c5ccccc5)cc4)n3)cn2)cc1,growth at 10 µM,LOX IMVI,131%
same,growth at 10 µM,NCI-H322M,88.5%
same,growth at 10 µM,HCC 2998,112%
same,growth at 10 µM,HCT-116,40.6%
same,growth at 10 µM,SF-295,124%
same,growth at 10 µM,OVCAR-5,106%
same,growth at 10 µM,SK-MEL-2,102%
same,growth at 10 µM,HT-29,89.5%
same,growth at 10 µM,SK-MEL-5,118%
same,growth at 10 µM,OVCAR-3,125%
same,growth at 10 µM,HOP-62,122%
same,growth at 10 µM,T47D,111%
same,growth at 10 µM,MOLT-4,91.2%
same,growth at 10 µM,Malme-3M,65.2%
same,growth at 10 µM,NCI-H522,94%
same,growth at 10 µM,UACC-62,96.9%
same,growth at 10 µM,NCI-H226,115%
same,growth at 10 µM,MDA-MB-468,105%
same,growth at 10 µM,DU-145,115%
same,growth at 10 µM,M14,90.2%
same,growth at 10 µM,PC-3,87.1%
same,growth at 10 µM,MCF7,96.6%
same,growth at 10 µM,786-0,71.5%
same,growth at 10 µM,SR,38.7%
same,growth at 10 µM,IGROV-1,67.2%
same,growth at 10 µM,SF-268,90%
same,growth at 10 µM,ACHN,96.5%
same,growth at 10 µM,K562,94.9%
same,growth at 10 µM,OVCAR-4,93.4%
same,growth at 10 µM,EKVX,103%
same,growth at 10 µM,BT-549,102%
same,growth at 10 µM,SK-OV-3,119%
same,growth at 10 µM,TK-10,113%
same,growth at 10 µM,OVCAR-8,79.5%
same,growth at 10 µM,HCT-15,102%
same,growth at 10 µM,SNB-75,102%
same,growth at 10 µM,U-251,87.2%
same,growth at 10 µM,NCI-H460,84.4%
same,growth at 10 µM,NCI/ADR-RES,125%
CC(=O)c1ccccc1-c1ccc(-c2ccnc(NC(=O)Nc3cc(C(F)(F)F)cc(C(F)(F)F)c3)n2)cn1,Activity,LOX IMVI,65.57%
same,growth at 10 µM,NCI-H322M,85%
same,growth at 10 µM,HCC 2998,105%
same,growth at 10 µM,HCT-116,69.9%
same,Activity,SF-295,110.95%
same,Activity,OVCAR-5,113.85%
same,Activity,SK-MEL-2,95.01%
same,growth at 10 µM,HT-29,96.3%
same,Activity,SK-MEL-5,97.2%
same,Activity,OVCAR-3,126.52%
same,growth at 10 µM,HOP-62,95.6%
same,Activity,T47D,82.59%
same,growth at 10 µM,MOLT-4,88.3%
same,Activity,Malme-3M,105.41%
same,growth at 10 µM,NCI-H522,90.1%
same,Activity,UACC-62,92.88%
same,growth at 10 µM,NCI-H226,98.6%
same,Activity,MDA-MB-468,81.95%
same,Activity,DU-145,91.19%
same,Activity,M14,102.28%
same,Activity,PC-3,74.12%
same,Activity,MCF7,75.33%
same,Activity,786-0,93.55%
same,Activity,SR,19.97%
same,Activity,IGROV-1,78.4%
same,growth at 10 µM,SF-268,94.4%
same,Activity,ACHN,88.77%
same,growth at 10 µM,K562,90.8%
same,Activity,OVCAR-4,-18.53%
same,growth at 10 µM,EKVX,91%
same,Activity,BT-549,90.06%
same,Activity,SK-OV-3,91.88%
same,Activity,TK-10,102.3%
same,Activity,OVCAR-8,83.37%
same,growth at 10 µM,HCT-15,93.2%
same,growth at 10 µM,SNB-75,72%
same,growth at 10 µM,U-251,85.1%
same,growth at 10 µM,NCI-H460,95.9%
same,Activity,NCI/ADR-RES,87.74%
FC(F)(F)c1cc(Nc2nccc(-c3ccc(-c4ccccc4)nc3)n2)cc(C(F)(F)F)c1,growth at 10 µM,LOX IMVI,98.8%
same,growth at 10 µM,NCI-H322M,99.7%
same,growth at 10 µM,HCC 2998,124%
same,growth at 10 µM,HCT-116,81.6%
same,growth at 10 µM,SF-295,114%
same,growth at 10 µM,OVCAR-5,111%
same,growth at 10 µM,SK-MEL-2,91.6%
same,growth at 10 µM,HT-29,86%
same,growth at 10 µM,SK-MEL-5,102%
same,growth at 10 µM,OVCAR-3,114%
same,growth at 10 µM,HOP-62,110%
same,growth at 10 µM,T47D,80.1%
same,growth at 10 µM,MOLT-4,93.4%
same,growth at 10 µM,Malme-3M,123%
same,growth at 10 µM,NCI-H522,83.3%
same,growth at 10 µM,UACC-62,85.3%
same,growth at 10 µM,NCI-H226,115%
same,growth at 10 µM,MDA-MB-468,110%
same,growth at 10 µM,DU-145,109%
same,growth at 10 µM,M14,81.4%
same,growth at 10 µM,PC-3,90.3%
same,growth at 10 µM,MCF7,83.2%
same,growth at 10 µM,786-0,101%
same,growth at 10 µM,SR,97.8%
same,growth at 10 µM,IGROV-1,77.8%
same,growth at 10 µM,SF-268,105%
same,growth at 10 µM,ACHN,96%
same,growth at 10 µM,K562,91.5%
same,growth at 10 µM,OVCAR-4,95%
same,growth at 10 µM,EKVX,101%
same,growth at 10 µM,BT-549,106%
same,growth at 10 µM,SK-OV-3,94.6%
same,growth at 10 µM,TK-10,99.5%
same,growth at 10 µM,OVCAR-8,94.1%
same,growth at 10 µM,HCT-15,99.9%
same,growth at 10 µM,SNB-75,86.8%
same,growth at 10 µM,U-251,99.1%
same,growth at 10 µM,NCI-H460,107%
same,growth at 10 µM,NCI/ADR-RES,101%
